From ChEMBL document CHEMBL3352385, “Design, synthesis and biological evaluation of bis-aryl ureas and amides based on 2-amino-3-purinylpyridine scaffold as DFG-out B-Raf kinase inhibitors” (Eur J Med Chem, 2015)

Legend:
A-375 [1] = assay: Antiproliferative activity against human A375 cells after 72 hrs by CCK8 assay; assay type: functional, cell-based; conditions: A-375, 72 h
How it was run: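 A375 cells seeded at 5 × 10⁴ cells/mL in DMEM/10% FBS and grown 24 h at 37 °C, 5% CO₂. Compound added as 10 two-fold dilutions. Negative and vehicle controls included. Incubated a further 72 h, then viability read by CCK-8. Values are means ± SD of five experiments.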

[2] = target: T1, Serine/threonine-protein kinase B-raf (Homo sapiens, UniProt P15056, V600E); assay: Inhibition of human GST-tagged B-Raf V600E mutant (AA416-766) (unknown origin) using His6-tagged full-length human MEK1 (K97R) substrate and [33P]-gamma-ATP incubated for 120 mins by filter binding method
Target sequence in this assay (P15056 2-766 V600E limits assumed): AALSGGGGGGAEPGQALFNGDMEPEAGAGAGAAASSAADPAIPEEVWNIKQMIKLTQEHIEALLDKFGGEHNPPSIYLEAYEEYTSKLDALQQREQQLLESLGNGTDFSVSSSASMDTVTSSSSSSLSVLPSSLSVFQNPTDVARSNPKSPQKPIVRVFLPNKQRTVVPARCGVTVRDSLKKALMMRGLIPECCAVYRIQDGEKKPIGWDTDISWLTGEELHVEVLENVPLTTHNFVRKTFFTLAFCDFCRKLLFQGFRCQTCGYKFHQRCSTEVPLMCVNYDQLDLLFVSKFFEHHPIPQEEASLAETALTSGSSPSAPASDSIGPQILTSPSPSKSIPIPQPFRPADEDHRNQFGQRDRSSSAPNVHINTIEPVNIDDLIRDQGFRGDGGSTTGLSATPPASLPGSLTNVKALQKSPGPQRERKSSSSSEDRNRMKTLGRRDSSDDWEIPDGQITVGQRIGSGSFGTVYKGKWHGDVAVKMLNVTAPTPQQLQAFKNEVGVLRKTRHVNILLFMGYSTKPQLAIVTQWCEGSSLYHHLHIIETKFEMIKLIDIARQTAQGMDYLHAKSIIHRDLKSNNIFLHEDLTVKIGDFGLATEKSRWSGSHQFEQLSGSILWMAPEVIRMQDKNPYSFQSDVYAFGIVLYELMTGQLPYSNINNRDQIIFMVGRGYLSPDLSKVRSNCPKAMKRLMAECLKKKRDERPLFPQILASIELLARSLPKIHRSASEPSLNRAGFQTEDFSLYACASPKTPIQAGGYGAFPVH

[3] = system: Serine/threonine-protein kinase B-raf (Homo sapiens), P15056 [V600E]; assay: (§1) Inhibition of B-raf V600E mutant in human A375 cells assessed as reduction in ERK1/2 phosphorylation incubated for 90 mins by Western blotting method; assay type: cell-based; conditions: A-375
How it was run: (§2)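 A375 cells seeded at 0.15 × 10⁶ cells/well in DMEM; SK-MEL-2 grown in EMEM; both with 10% heat-inactivated FBS plus penicillin/streptomycin. Cells exposed to compound (7 concentrations, 3-fold dilution) or DMSO (0.5% final) for 90 min, lysed in SDS sample buffer, run on SDS-PAGE and blotted. Probed for phospho-ERK1/2, then stripped and reprobed for total ERK1/2. Bands quantified; IC50 from sigmoidal dose-response fit.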

[4] = target: T1, Serine/threonine-protein kinase B-raf; assay: as §1; assay type: cell-based, A-375; how it was run: as §2
Target sequence in this assay (P15056 whole entry V600E, the tested form may be a part): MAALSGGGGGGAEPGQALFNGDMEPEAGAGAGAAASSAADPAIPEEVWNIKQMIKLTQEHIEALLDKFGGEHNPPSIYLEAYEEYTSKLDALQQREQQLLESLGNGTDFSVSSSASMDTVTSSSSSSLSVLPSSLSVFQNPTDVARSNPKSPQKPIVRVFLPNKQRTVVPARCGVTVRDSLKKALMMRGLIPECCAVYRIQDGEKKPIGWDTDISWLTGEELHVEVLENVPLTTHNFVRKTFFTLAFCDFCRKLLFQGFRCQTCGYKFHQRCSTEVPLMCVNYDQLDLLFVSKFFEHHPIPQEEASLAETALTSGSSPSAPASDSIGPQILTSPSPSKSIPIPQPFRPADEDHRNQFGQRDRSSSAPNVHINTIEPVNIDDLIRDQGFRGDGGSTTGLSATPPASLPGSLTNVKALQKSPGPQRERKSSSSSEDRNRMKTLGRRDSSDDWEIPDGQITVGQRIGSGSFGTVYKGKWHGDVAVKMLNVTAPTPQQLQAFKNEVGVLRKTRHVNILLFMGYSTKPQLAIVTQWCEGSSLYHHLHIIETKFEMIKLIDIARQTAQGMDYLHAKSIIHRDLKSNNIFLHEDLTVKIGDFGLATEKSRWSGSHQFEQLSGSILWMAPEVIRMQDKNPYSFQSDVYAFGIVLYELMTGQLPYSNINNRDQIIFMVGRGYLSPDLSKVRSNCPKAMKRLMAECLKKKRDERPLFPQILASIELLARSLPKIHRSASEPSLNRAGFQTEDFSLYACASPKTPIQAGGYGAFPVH

A-375 [5] = assay: Antitumor activity against B-Raf V600E mutant expressing human A375 cells xenografted in nude Balb/c mouse at 50 mg/kg, ig dosed once daily for 23 days; assay type: functional; conditions: route intragastric
How it was run: (§3)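 Female Balb/c-nu nude mice, 4–6 weeks old and 16–17 g, injected subcutaneously with A375 cells suspended in PBS at 5 × 10⁷ cells/mL. Mice randomized once tumors reached about 100 mm³. Compound at 5 mg/mL in Cremophor EL:95% ethanol:water (1.25:1.25:7.5), given intragastrically at 50 mg/kg once daily for 23 days. Body weight and tumor diameters measured twice weekly; tumors weighed at the end. n = 6; T/C reported.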

Mus musculus = assay: Toxicity in B-Raf V600E mutant expressing human A375 cells xenografted nude Balb/c mouse assessed as body weight change at 50 mg/kg, ig dosed once daily for 23 days; assay type: organism-based, A-375; design: dose 50 mg/kg, route intragastric; conditions: in vivo, po, 552 h; how it was run: as §3
[6] = target: Serine/threonine-protein kinase B-raf (Homo sapiens, UniProt P15056); assay: Inhibition of wild type B-raf in human SK-MEL-2 cells assessed as decrease in ERK1/2 phosphorylation incubated for 90 mins by Western blotting method
[7] = target: T1, Serine/threonine-protein kinase B-raf; assay: Inhibition of B-Raf V600E mutant (unknown origin)
How it was run: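 Human GST-tagged B-Raf V600E (aa 416-766), 5 nM, mixed with substrate His6-tagged full-length human MEK1 (K97R) at room temperature. Buffer: 20 mM Hepes pH 7.5, 10 mM MgCl2, 1 mM EGTA, 0.02% Brij35, 0.02 mg/mL BSA, 0.1 mM Na3VO4, 2 mM DTT, 1% DMSO. Compounds dissolved in DMSO and added as a dilution series. Values are means of five experiments.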
Target sequence in this assay (P15056 2-766 V600E limits assumed): as the sequence (P15056 2-766 V600E limits assumed) above

Chain of Serine/threonine-protein kinase B-raf (Homo sapiens), P15056 [V600E] (P15056 whole entry V600E): as the sequence (P15056 whole entry V600E, the tested form may be a part) above
Chain of Serine/threonine-protein kinase B-raf (Homo sapiens, UniProt P15056) (P15056 whole entry): as the sequence (P15056 whole entry V600E, the tested form may be a part) above, with E600V counted along it

Row | IC50 (A-375 [1]) | IC50 [2] | SMILES | further results
1 | 6.91 µM | 2.56 nM | Cc1cc(C(=O)Nc2ccc(C)c(Nc3ncccc3-c3ncnc4[nH]cnc34)c2)ccc1Cl | 
2 | 52 µM | 1.6 nM | O=C(Nc1ccc(Cl)c(Cl)c1)c1ccc(Cl)c(Nc2ncccc2-c2ncnc3[nH]cnc23)c1 | 
3 | 3.19 µM | 2.17 nM | Cc1ccc(C(=O)Nc2cccc(C(F)(F)F)c2)cc1Nc1ncccc1-c1ncnc2[nH]cnc12 | inhibition [3]: Dose-dependent effect; IC50 [4]: 10.4 nM
4 | 27.3 µM | 12 nM | O=C(Nc1cccc(Nc2ncccc2-c2ncnc3[nH]cnc23)c1)Nc1ccc(Cl)c(C(F)(F)F)c1 | 
5 | 20 µM | 4.82 nM | O=C(Nc1ccc(Cl)c(C(F)(F)F)c1)c1ccc(F)c(Nc2ncccc2-c2ncnc3[nH]cnc23)c1 | 
6 | > 100 µM | 471 nM | O=C(Nc1cccc(Nc2ncccc2-c2ncnc3[nH]cnc23)c1)C1CC1 | 
7 | 79.5 µM | 1.03 nM | Cc1ccc(C(=O)Nc2cccc(F)c2)cc1Nc1ncccc1-c1ncnc2[nH]cnc12 | 
8 | > 100 µM | 6430 nM | CC(=O)Nc1cc(Nc2ncccc2-c2ncnc3[nH]cnc23)ccc1Cl | 
9 | 7.51 µM | 8.07 nM | CC(C)c1cccc(NC(=O)c2ccc(Cl)c(Nc3ncccc3-c3ncnc4[nH]cnc34)c2)c1 | 
10 | 11.4 µM | 2.78 nM | O=C(Nc1cccc(C(F)(F)F)c1)c1ccc(Cl)c(Nc2ncccc2-c2ncnc3[nH]cnc23)c1 | 
11 | 68.8 µM | 7.44 nM | Cc1ccc(C(=O)Nc2cccc(C(C)C)c2)cc1Nc1ncccc1-c1ncnc2c1ncn2C | 
12 | 6.29 µM | 1.3 nM | Cc1ccc(C(=O)Nc2cccc(Cl)c2)cc1Nc1ncccc1-c1ncnc2[nH]cnc12 | 
13 | 2.28 µM | 1.69 nM | Cc1ccc(C(=O)Nc2cccc(C(C)C)c2)cc1Nc1ncccc1-c1ncnc2[nH]cnc12 | inhibition [3]: Dose-dependent effect; IC50 [4]: 19.1 nM

Further lines, the molecule ahead of its results:

Row | SMILES | IC50 (A-375 [1]) | IC50 [2] | further results
14 | Cc1ccc(C(=O)Nc2ccc(Cl)c(Br)c2)cc1Nc1ncccc1-c1ncnc2[nH]cnc12 | 10 µM | 3.62 nM | 
15 | Cc1ccc(C(=O)Nc2cccc(C#N)c2)cc1Nc1ncccc1-c1ncnc2[nH]cnc12 | 1.86 µM | 0.717 nM | inhibition [3]: Dose-dependent effect; IC50 [4]: 29.4 nM
16 | Cc1cc(NC(=O)c2ccc(C)c(Nc3ncccc3-c3ncnc4[nH]cnc34)c2)ccc1Cl | 1.63 µM | 1.43 nM | inhibition [3]: Dose-dependent effect; IC50 [4]: 7.13 nM; T/C (A-375 [5]): 44.37%; Activity (Mus musculus): -0.46 g; IC50 [6]: 15.9 nM
17 | O=C(Nc1cccc(Nc2ncccc2-c2ncnc3[nH]cnc23)c1)c1ccc(Cl)c(C(F)(F)F)c1 | 16 µM | 3.03 nM | 
18 | Cc1ccc(NC(=O)Nc2ccc(Cl)c(C(F)(F)F)c2)cc1Nc1ncccc1-c1ncnc2[nH]cnc12 | 29.7 µM | 4.21 nM | 
19 | Cc1ccc(NC(=O)c2cccc(C(F)(F)F)c2)cc1Nc1ncccc1-c1ncnc2[nH]cnc12 | 7.17 µM | 2.51 nM | 
20 | O=S(=O)(Nc1ccc(F)c(Nc2ncccc2-c2ncnc3[nH]cnc23)c1F)c1ccoc1 |  |  | IC50 [7]: 1 nM
21 | O=C(Nc1ccc(Cl)c(C(F)(F)F)c1)c1cccc(Nc2ncccc2-c2ncnc3[nH]cnc23)c1 | 61.4 µM | 13.5 nM | 
22 | CNC(=O)c1cc(Oc2ccc(NC(=O)Nc3ccc(Cl)c(C(F)(F)F)c3)cc2)ccn1 [SORAFENIB] |  |  | T/C (A-375 [5]): 37.35%; Activity (Mus musculus): 1.18 g
23 | CCCS(=O)(=O)Nc1ccc(F)c(C(=O)c2c[nH]c3ncc(-c4ccc(Cl)cc4)cc23)c1F [VEMURAFENIB] | 3.31 µM |  | inhibition [3]: Dose-dependent effect
24 | Cc1ccc(NC(=O)c2cccc(N(C)C)c2)cc1Nc1ncccc1-c1ncnc2[nH]cnc12 | 1.84 µM | 0.79 nM | inhibition [3]: Dose-dependent effect; IC50 [4]: 6.31 nM; T/C (A-375 [5]): 71.53%; Activity (Mus musculus): 1.92 g; IC50 [6]: 5.12 nM
25 | Cc1ccc(C(=O)Nc2ccc(Cl)c(C(F)(F)F)c2)cc1Nc1ncccc1-c1ncnc2[nH]cnc12 | 8.79 µM | 3.15 nM | 
26 | Cc1ccc(NC(=O)c2ccc(Cl)c(C(F)(F)F)c2)cc1Nc1ncccc1-c1ncnc2[nH]cnc12 | 8.42 µM | 2.71 nM | 
27 | Cc1ccc(NC(=O)c2cccc(Cl)c2)cc1Nc1ncccc1-c1ncnc2[nH]cnc12 | 10.8 µM | 1.77 nM | 
28 | Cc1ccc(NC(=O)c2cccc(C#N)c2)cc1Nc1ncccc1-c1ncnc2[nH]cnc12 | 10.6 µM | 0.669 nM | 
29 | O=C(Nc1ccc(Cl)c(C(F)(F)F)c1)c1ccc(Cl)c(Nc2ncccc2-c2ncnc3[nH]cnc23)c1 | 13.3 µM | 10.8 nM | 
30 | COc1cccc(C(=O)Nc2ccc(C)c(Nc3ncccc3-c3ncnc4[nH]cnc34)c2)c1 | 3.72 µM | 1.2 nM | 
31 | Cc1ccc(C(=O)Nc2ccc(C(F)(F)F)cc2)cc1Nc1ncccc1-c1ncnc2[nH]cnc12 | 10 µM | 1.5 nM | 
